Laboratory results reported in ChEMBL document CHEMBL1212869, “Anti-HIV and antiplasmodial activity of original flavonoid derivatives” (Bioorg Med Chem, 2010).

Legend:
[1] = system: Human immunodeficiency virus 1; assay: Antiviral activity against HIV1 3B infected in human MT4 cells assessed as inhibition of virus-induced cytopathic effect after 4 days by MTT assay; type: functional, organism-based; conditions: Human immunodeficiency virus 1, 3B, MT4, 96 h
[2] = system: Human immunodeficiency virus 2; assay: Antiviral activity against HIV2 ROD infected in human MT4 cells assessed as inhibition of virus-induced cytopathic effect after 4 days by MTT assay; type: functional, organism-based; conditions: Human immunodeficiency virus 2, ISOLATE ROD, MT4, 96 h
[3] = system: Plasmodium falciparum; assay: Antiplasmodial activity against chloroquine-resistant Plasmodium falciparum W2 infected in human A+ erythrocytes assessed as inhibition of parasite proliferation after 48 hrs; type: functional, organism-based; conditions: W2, 48 h
Summary of the method: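 W2 parasites were cultured in RPMI 1640 with 25 mM HEPES, 25 mM NaHCO3 and 10% A+ human serum at 2.5% hematocrit, at 37 °C under 10% O2/6% CO2/84% N2. After 48 h exposure without medium change, cells were stained with hydroethidine (0.05 mg/mL in PBS, 20 min, dark, 37 °C). Parasitaemia was read by flow cytometry. IC50 came from three independent experiments.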

[4] = Cytotoxicity against human MT4 cells after 4 days by MTT assay; type: cell-based
Summary of the method: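 Uninfected MT-4 cells were run in parallel with the antiviral test under the same conditions: 10⁵ cells/mL, serial compound dilutions from DMSO stocks, 4 days at 37 °C. Viability was read by MTT. CC50 is the concentration that lowers viability of uninfected cells by 50%.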

[5] = system: THP-1; assay: Cytotoxicity against human THP1 cells using propidium iodide staining after 72 hrs by flow cytometry; type: cell-based; conditions: THP-1, 72 h
[6] = Selectivity index, ratio of IC50 for human THP1 cells to IC50 for chloroquine-resistant Plasmodium falciparum W2; type: toxicity, cell-based, THP-1; conditions: read-out: Selectivity Index

Structure (SMILES)	IC50 [1]	IC50 [2]	IC50 [3]	CC50 at 96 h [4]	IC50 [5]	selectivity ratio [6]
CC(=O)Nc1ccc2oc(-c3ccccc3F)cc(=O)c2c1	205 µM	205 µM	40 µM	205 µM	> 125 µM	> 3.1
CC(=O)Nc1ccc(O)c(C(=O)/C=C/c2ccc(F)cc2)c1	41.1 µM	41.1 µM	16.9 µM	41.1 µM	68.8 µM	4.1
COc1cccc(/C=C/C(=O)c2cc(NC(C)=O)ccc2O)c1	40 µM	40 µM	13.2 µM	40 µM	93.7 µM	7.1
CC(=O)Nc1ccc(O)c(C(=O)/C=C/c2cccc(F)c2)c1	30.1 µM	30.1 µM	15.7 µM	30.1 µM	78.6 µM	5
CC(=O)Nc1ccc2oc(-c3cccc(F)c3)cc(=O)c2c1	240 µM	240 µM	50 µM	240 µM	> 125 µM	> 2.5
COc1cccc2c1C(=O)c1c(O)c3c(c(O)c1C2=O)C[C@@](O)(C(=O)CO)C[C@@H]3O[C@H]1C[C@H](N)[C@H](O)[C@H](C)O1 [DOXORUBICIN]	–	–	–	–	0.07 µM	–
COc1c(-c2ccccc2)oc2ccc(NC(C)=O)cc2c1=O	200 µM	200 µM	18 µM	200 µM	> 125 µM	> 6.9
COc1ccc(-c2oc3ccc(N)cc3c(=O)c2O)cc1	239 µM	239 µM	> 29 µM	239 µM	29 µM	–
COc1ccccc1-c1oc2ccc(NC(C)=O)cc2c(=O)c1OC	154 µM	154 µM	16 µM	154 µM	108 µM	6.7
CC(=O)Nc1ccc(O)c(C(=O)/C=C/c2ccccc2)c1	49.8 µM	49.8 µM	15.9 µM	49.4 µM	85.5 µM	5.4
COc1ccc(-c2oc3ccc(NC(C)=O)cc3c(=O)c2O)cc1	98.7 µM	98.7 µM	> 9 µM	98.7 µM	9 µM	–
Nc1ccc2oc(-c3ccccc3F)c(O)c(=O)c2c1	44.5 µM	44.5 µM	> 38 µM	44.5 µM	38 µM	–
COc1ccc(-c2oc3ccc(NC(C)=O)cc3c(=O)c2OC)cc1	369 µM	369 µM	21 µM	369 µM	> 50 µM	> 2.4
Nc1ccc2oc(-c3ccc(C(F)(F)F)cc3)c(O)c(=O)c2c1	3.9 µM	3.9 µM	> 50 µM	3.9 µM	> 125 µM	–
COc1c(-c2ccccc2F)oc2ccc(NC(C)=O)cc2c1=O	180 µM	180 µM	15 µM	180 µM	> 125 µM	> 8.3
CC(=O)Nc1ccc(O)c(C(=O)/C=C/c2ccc(C(F)(F)F)cc2)c1	21.1 µM	21.1 µM	11.6 µM	21.1 µM	15.5 µM	1.3
COc1cccc(-c2oc3ccc(N)cc3c(=O)c2O)c1	40.8 µM	40.8 µM	> 2 µM	40.8 µM	2 µM	–
COc1c(-c2ccccc2)oc2ccc(N)cc2c1=O	126 µM	126 µM	20 µM	126 µM	74 µM	3.7
CC(=O)Nc1ccc(O)c(C(=O)/C=C/c2cccc(C(F)(F)F)c2)c1	32.1 µM	32.1 µM	11.3 µM	32.1 µM	8.4 µM	–
Nc1ccc2oc(-c3ccc(F)cc3)c(O)c(=O)c2c1	92.6 µM	92.6 µM	> 4 µM	92.6 µM	4 µM	–
COc1cccc(-c2oc3ccc(N)cc3c(=O)c2OC)c1	251 µM	251 µM	13 µM	251 µM	37 µM	2.8
Nc1ccc2oc(-c3ccc(F)cc3)cc(=O)c2c1	264 µM	264 µM	> 10 µM	264 µM	10 µM	–
Nc1ccc2oc(-c3ccccc3F)cc(=O)c2c1	284 µM	283 µM	> 44 µM	283 µM	44 µM	–
CC(=O)Nc1ccc(O)c(C(=O)/C=C/c2ccccc2F)c1	33.8 µM	33.8 µM	12.3 µM	33.8 µM	> 125 µM	> 10.2

Structure (SMILES)	IC50 [1]	IC50 [2]	IC50 [3]	CC50 at 96 h [4]	IC50 [5]	selectivity ratio [6]
COc1ccccc1-c1oc2ccc(NC(C)=O)cc2c(=O)c1O	385 µM	385 µM	50 µM	385 µM	> 125 µM	> 2.5
CC(=O)Nc1ccc2oc(-c3cccc(C(F)(F)F)c3)c(O)c(=O)c2c1	5.7 µM	5.7 µM	> 1 µM	5.7 µM	1 µM	–
CC(=O)Nc1ccc2oc(-c3ccc(C(F)(F)F)cc3)c(O)c(=O)c2c1	7.3 µM	7.3 µM	> 50 µM	7.3 µM	> 50 µM	–
COc1cccc(-c2oc3ccc(NC(C)=O)cc3c(=O)c2O)c1	33.3 µM	33.3 µM	50 µM	33.3 µM	50 µM	–
COc1c(-c2ccc(F)cc2)oc2ccc(N)cc2c1=O	141 µM	141 µM	33 µM	141 µM	36 µM	1.1
COc1cccc(-c2cc(=O)c3cc(NC(C)=O)ccc3o2)c1	> 404 µM	> 404 µM	> 10 µM	> 404 µM	10 µM	–
Nc1ccc2oc(-c3ccccc3)c(O)c(=O)c2c1	216 µM	216 µM	> 27 µM	216 µM	27 µM	–
COc1ccccc1-c1cc(=O)c2cc(NC(C)=O)ccc2o1	226 µM	226 µM	> 50 µM	226 µM	50 µM	–
Nc1ccc2oc(-c3ccccc3)cc(=O)c2c1 [6-AMINOFLAVONE]	209 µM	209 µM	> 36 µM	209 µM	36 µM	–
Nc1ccc2oc(-c3cccc(C(F)(F)F)c3)cc(=O)c2c1	138 µM	138 µM	> 34 µM	138 µM	34 µM	–
CC(=O)Nc1ccc2oc(-c3cccc(C(F)(F)F)c3)cc(=O)c2c1	10 µM	10 µM	50 µM	10 µM	50 µM	–
COc1ccc(-c2cc(=O)c3cc(NC(C)=O)ccc3o2)cc1	226 µM	226 µM	> 50 µM	226 µM	74 µM	–
CC(=O)Nc1ccc2oc(-c3ccc(F)cc3)c(O)c(=O)c2c1	34.1 µM	34.1 µM	> 26 µM	34.1 µM	26 µM	–
CC(=O)Nc1ccc2oc(-c3ccccc3F)c(O)c(=O)c2c1	171 µM	171 µM	> 47 µM	171 µM	47 µM	–
CC(=O)Nc1ccc2oc(-c3ccccc3)c(O)c(=O)c2c1	64.7 µM	64.7 µM	> 36 µM	64.7 µM	36 µM	–
Nc1ccc2oc(-c3cccc(F)c3)c(O)c(=O)c2c1	35.3 µM	35.3 µM	> 30 µM	35.3 µM	30 µM	–
Nc1ccc2oc(-c3ccc(C(F)(F)F)cc3)cc(=O)c2c1	273 µM	273 µM	> 1.9 µM	273 µM	1.9 µM	–
COc1cccc(-c2oc3ccc(NC(C)=O)cc3c(=O)c2OC)c1	369 µM	369 µM	> 5 µM	369 µM	5 µM	–
CC(=O)Nc1ccc2oc(-c3ccc(C(F)(F)F)cc3)cc(=O)c2c1	330 µM	330 µM	> 10 µM	330 µM	10 µM	–
Nc1ccc2oc(-c3cccc(C(F)(F)F)c3)c(O)c(=O)c2c1	8.1 µM	8.1 µM	> 2 µM	8.1 µM	2 µM	–
CC(=O)Nc1ccc2oc(-c3ccccc3)cc(=O)c2c1	184 µM	184 µM	> 50 µM	184 µM	97 µM	–
CC(=O)Nc1ccc2oc(-c3ccc(F)cc3)cc(=O)c2c1	203 µM	203 µM	> 22 µM	203 µM	22 µM	–
CC(=O)Nc1ccc2oc(-c3cccc(F)c3)c(O)c(=O)c2c1	26.5 µM	26.5 µM	> 36 µM	26.5 µM	36 µM	–
